Results from different studies.
Compare with care: the assays were run in different laboratories.

Structure (SMILES) | target or system | test | setting | measurement | value
COc1ccc(Cn2cc(C[C@@]3(O)C[C@@H]4c5cc(OCc6cc(C)cc(C)c6)c(OCc6cc(C)cc(C)c6)cc5CCN4[C@@H](C)C3)nn2)cc1 | ASPC1 | cell growth or viability, MTT |  | IC50 | 1280 nM
Cc1cc(Nc2ncc(Cl)c(Nc3ccccc3S(=O)(=O)C(C)C)n2)c(OC(C)C)cc1C1CCNCC1 | KARPAS-299 | cell growth or viability, MTT | 0.02058 µg/mL, 72 h | inhibition | 22.4%
Cc1cc(C)cc(COc2cc3c(cc2OCc2cc(C)cc(C)c2)[C@H]2C[C@](O)(Cc4cn(CCc5ccccc5)nn4)C[C@H](C)N2CC3)c1 | ASPC1 | cell growth or viability, MTT |  | IC50 | 794 nM
CC(C)C[C@H](NC(=O)[C@H](Cc1ccccc1)NC(=O)c1cnccn1)B(O)O | HCC1569 | cell growth or viability, ATP luminescence |  | IC50 | 4.9 nM
COc1ccc(S(=O)(=O)c2ccc(C)cc2)c(OC)c1OC |  | tubulin polymerisation, inhibitor, absorbance | pH 6.6 | IC50 | > 40000 nM
C[C@@H](Oc1cc(-c2cnn(C3CCNCC3)c2)cnc1N)c1c(Cl)ccc(F)c1Cl | KARPAS-299 | cell growth or viability, MTT | 0.04 µg/mL, 72 h | inhibition | 58.8%
COc1ccc(S(=O)(=O)c2ccc(OC)c(OC)c2OC)cc1 |  | tubulin polymerisation, inhibitor, absorbance | pH 6.6 | IC50 | > 40000 nM
C#CC[C@]1(O)C[C@@H]2c3cc(OCc4cc(C)cc(C)c4)c(OCc4cc(C)cc(C)c4)cc3CCN2[C@@H](C)C1 | ASPC1 | cell growth or viability, MTT |  | IC50 | 791 nM
COc1ccc([S+]([O-])c2ccc(C)cc2)c(OC)c1OC (stereo not shown) |  | tubulin polymerisation, inhibitor, absorbance | pH 6.6 | IC50 | > 40000 nM
COc1cc(Nc2nccc(-c3cnn4nc(OC)ccc34)n2)cc(C(F)(F)F)c1 | ASPC1 | cell growth or viability, ATP luminescence |  | IC50 | 980 nM
